According to ChEMBL document CHEMBL1142153, “Pharmacokinetics and disposition of CS-023 (RO4908463), a novel parenteral carbapenem, in animals” (Antimicrob Agents Chemother, 2007):

Tests used:
[1] = system: Rattus norvegicus; experiment: Urinary excretion in rat assessed as radioactivity at 10 mg/kg, iv after 24 h; type: ADME, organism-based, Urine; set-up: dose 10 mg/kg, route intravenous; settings: in vivo
How it was run: (§1)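 Rats were dosed i.v. via the tail vein with [14C]CS-023 at 10 mg/kg (4.58 MBq/kg) in saline, then kept in individual metabolic cages for separate urine and feces collection over 7 days. Samples up to 24 h were collected at around 4°C into 0.5 M MOPS pH 6.0, and feces were homogenized. Radioactivity was measured by liquid scintillation counting. Parent drug and metabolite were apportioned by silica TLC (3% NaCl:acetonitrile 2:1) with imaging-plate analysis. n=4.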

[2] = system: Rattus norvegicus; experiment: Fecal excretion in rat assessed as radioactivity at 10 mg/kg, iv after 24 h; type: ADME, organism-based; set-up: dose 10 mg/kg, route intravenous; settings: in vivo; how it was run: as §1
[3] = Protein binding in rat serum at 20 ug/ml; type: ADME, cell-free; settings: read-out: PPB (converted)
How it was run: (§2)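 Serum was spiked with CS-023 in water to a final 20 or 100 µg/ml and incubated for 5 min at 37°C. It was then ultrafiltered by centrifugation at 2,000 x g for 10 min at room temperature. Drug in serum before filtration (Ct) and in the filtrate (Cf) was measured by HPLC-UV. Bound % = (Ct − Cf)/Ct × 100; n=4.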

[4] = Protein binding in rat serum at 100 ug/ml; type: ADME, cell-free; settings: read-out: PPB (converted); how it was run: as §2
[5] = Protein binding in dog serum at 20 ug/ml; type: ADME, cell-free, Canis lupus familiaris; settings: read-out: PPB; how it was run: as §2
[6] = Protein binding in dog serum at 100 ug/ml; type: ADME, cell-free, Canis lupus familiaris; settings: read-out: PPB (converted); how it was run: as §2
[7] = Half life in rat at 10 mg/kg, iv; type: ADME, organism-based; set-up: dose 10 mg/kg, route intravenous; settings: in vivo
How it was run: (§3)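 Rats received CS-023 in saline by tail-vein bolus at 10, 25 or 50 mg/kg; jugular blood was drawn serially. Plasma mixed with an equal volume of 500 mM MOPS pH 6.0 containing internal standard, then HPLC with UV at 304 nm (linear 1–500 µg/ml). Log-linear terminal kel gave t1/2; AUC by trapezoidal rule + Clast/kel; CL = dose/AUC0-inf. n=3.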

[8] = Half life in rat at 25 mg/kg, iv; type: ADME, organism-based; set-up: dose 25 mg/kg, route intravenous; settings: in vivo; how it was run: as §3
[9] = Half life in rat at 50 mg/kg, iv; type: ADME, organism-based; set-up: dose 50 mg/kg, route intravenous; settings: in vivo; how it was run: as §3
[10] = Half life in dog at 5 mg/kg, iv; type: ADME, organism-based, Canis lupus familiaris; set-up: dose 5 mg/kg, route intravenous; settings: in vivo
How it was run: (§4)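 Single i.v. bolus of CS-023 in saline into the foreleg saphenous vein of dogs at 5, 10 or 25 mg/kg; serial blood from the same vein. Plasma separated at 4°C, mixed 1:1 with 500 mM MOPS pH 6.0 containing internal standard, and analysed by two-column HPLC with UV at 304 nm; linear 1–500 µg/ml. kel from log-linear terminal slope, t1/2 = 0.693/kel; AUC by trapezoids plus Clast/kel; CL = dose/AUC; Vss = CL × MRT. n=3.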

[11] = Half life in dog at 10 mg/kg, iv; type: ADME, organism-based, Canis lupus familiaris; set-up: dose 10 mg/kg, route intravenous; settings: in vivo; how it was run: as §4
[12] = Half life in dog at 25 mg/kg, iv; type: ADME, organism-based, Canis lupus familiaris; set-up: dose 25 mg/kg, route intravenous; settings: in vivo; how it was run: as §4
[13] = AUC (0-inf) in rat at 10 mg/kg, iv; type: ADME, organism-based; set-up: dose 10 mg/kg, route intravenous, time infinity; settings: plasma; how it was run: as §3
[14] = AUC (0-inf) in rat at 25 mg/kg, iv; type: ADME, organism-based; set-up: time infinity, dose 25 mg/kg, route intravenous; settings: plasma; how it was run: as §3
[15] = AUC (0-inf) in rat at 50 mg/kg, iv; type: ADME, organism-based; set-up: time infinity, dose 50 mg/kg, route intravenous; settings: plasma; how it was run: as §3
[16] = AUC (0-inf) in dog at 5 mg/kg, iv; type: ADME, organism-based, Canis lupus familiaris; set-up: time infinity, dose 5 mg/kg, route intravenous; settings: plasma; how it was run: as §4
[17] = AUC (0-inf) in dog at 10 mg/kg, iv; type: ADME, organism-based, Canis lupus familiaris; set-up: dose 10 mg/kg, route intravenous, time infinity; settings: plasma; how it was run: as §4
[18] = AUC (0-inf) in dog at 25 mg/kg, iv; type: ADME, organism-based, Canis lupus familiaris; set-up: time infinity, dose 25 mg/kg, route intravenous; settings: plasma; how it was run: as §4
[19] = Clearance in rat at 10 mg/kg, iv; type: ADME, organism-based; set-up: dose 10 mg/kg, route intravenous; settings: in vivo; how it was run: as §3
[20] = Clearance in rat at 25 mg/kg, iv; type: ADME, organism-based; set-up: dose 25 mg/kg, route intravenous; settings: in vivo; how it was run: as §3
[21] = Clearance in rat at 50 mg/kg, iv; type: ADME, organism-based; set-up: dose 50 mg/kg, route intravenous; settings: in vivo; how it was run: as §3
[22] = Clearance in dog at 5 mg/kg, iv; type: ADME, organism-based, Canis lupus familiaris; set-up: dose 5 mg/kg, route intravenous; settings: in vivo; how it was run: as §4
[23] = Clearance in dog at 10 mg/kg, iv; type: ADME, organism-based, Canis lupus familiaris; set-up: dose 10 mg/kg, route intravenous; settings: in vivo; how it was run: as §4
[24] = Clearance in dog at 25 mg/kg, iv; type: ADME, organism-based, Canis lupus familiaris; set-up: dose 25 mg/kg, route intravenous; settings: in vivo; how it was run: as §4
[25] = Volume of distribution at steady state in rat at 10 mg/kg, iv; type: ADME, organism-based; set-up: dose 10 mg/kg, route intravenous; settings: in vivo, read-out: Vss
How it was run: (§5)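 Rats dosed once by tail-vein bolus of CS-023 in saline; blood drawn serially from the jugular vein and plasma separated at 4°C. Plasma mixed 1:1 with 500 mM MOPS pH 6.0 containing p-acetamidophenol internal standard and assayed by HPLC with UV at 304 nm (linear 1 to 500 µg/ml). Vss = CL (dose/AUC0-∞) × mean residence time.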

[26] = Volume of distribution at steady state in rat at 25 mg/kg, iv; type: ADME, organism-based; set-up: dose 25 mg/kg, route intravenous; settings: in vivo, read-out: Vss; how it was run: as §5
[27] = Volume of distribution at steady state in rat at 50 mg/kg, iv; type: ADME, organism-based; set-up: dose 50 mg/kg, route intravenous; settings: in vivo, read-out: Vss; how it was run: as §5
[28] = Volume of distribution at steady state in dog at 5 mg/kg, iv; type: ADME, organism-based, Canis lupus familiaris; set-up: dose 5 mg/kg, route intravenous; settings: in vivo, read-out: Vss; how it was run: as §4
[29] = Volume of distribution at steady state in dog at 10 mg/kg, iv; type: ADME, organism-based, Canis lupus familiaris; set-up: dose 10 mg/kg, route intravenous; settings: in vivo, read-out: Vss; how it was run: as §4
[30] = Volume of distribution at steady state in dog at 25 mg/kg, iv; type: ADME, organism-based, Canis lupus familiaris; set-up: dose 25 mg/kg, route intravenous; settings: in vivo, read-out: Vss; how it was run: as §4
[31] = system: Macaca fascicularis; experiment: Half life in monkey at 5 mg/kg, iv; settings: cynomolgus monkey, in vivo
[32] = system: Macaca fascicularis; experiment: Clearance in monkey at 5 mg/kg, iv; settings: cynomolgus monkey, in vivo
[33] = system: Macaca fascicularis; experiment: Half life in monkey at 10 mg/kg, iv; settings: cynomolgus monkey, in vivo
[34] = system: Macaca fascicularis; experiment: Half life in monkey at 25 mg/kg, iv; settings: cynomolgus monkey, in vivo
[35] = system: Macaca fascicularis; experiment: Clearance in monkey at 10 mg/kg, iv; settings: cynomolgus monkey, in vivo
[36] = system: Macaca fascicularis; experiment: Clearance in monkey at 25 mg/kg, iv; settings: cynomolgus monkey, in vivo
[37] = system: Macaca fascicularis; experiment: AUC (0-inf) in monkey at 5 mg/kg, iv; settings: cynomolgus monkey, plasma
[38] = system: Macaca fascicularis; experiment: AUC (0-inf) in monkey at 10 mg/kg, iv; settings: cynomolgus monkey, plasma
[39] = system: Macaca fascicularis; experiment: AUC (0-inf) in monkey at 25 mg/kg, iv; settings: cynomolgus monkey, plasma
[40] = species: Macaca fascicularis; experiment: Protein binding in monkey serum at 20 ug/ml; settings: cynomolgus monkey, read-out: PPB (converted)
[41] = species: Macaca fascicularis; experiment: Protein binding in monkey serum at 100 ug/ml; settings: cynomolgus monkey, read-out: PPB (converted)
[42] = system: Macaca fascicularis; experiment: Volume of distribution at steady state in monkey at 5 mg/kg, iv; settings: cynomolgus monkey, in vivo, read-out: Vss
[43] = system: Macaca fascicularis; experiment: Volume of distribution at steady state in monkey at 25 mg/kg, iv; settings: cynomolgus monkey, in vivo, read-out: Vss
[44] = system: Macaca fascicularis; experiment: Volume of distribution at steady state in monkey at 10 mg/kg, iv; settings: cynomolgus monkey, in vivo, read-out: Vss

Compound: C[C@@H](O)[C@H]1C(=O)N2C(C(=O)O)=C(S[C@H]3C[C@@H](C(=O)N4CC[C@H](NC(=O)CNC(=N)N)C4)N(C)C3)[C@H](C)[C@H]12 [TOMOPENEM]
- Activity [1]: 29.6%
- Activity [2]: 3.1%
- fraction unbound at 20 ug/ml [3]: 0.95
- fraction unbound at 100 ug/ml [4]: 0.941
- fraction unbound at 20 ug/ml [5]: 0.91
- fraction unbound at 100 ug/ml [6]: 0.946
- half-life [7]: 9.6 min
- half-life [8]: 11.4 min
- half-life [9]: 12 min
- half-life [10]: 45 min
- half-life [11]: 45 min
- half-life [12]: 52.8 min
- AUC(0-inf) [13]: 10200 ng·h/mL
- AUC(0-inf) [14]: 28400 ng·h/mL
- AUC(0-inf) [15]: 55000 ng·h/mL
- AUC(0-inf) [16]: 18800 ng·h/mL
- AUC(0-inf) [17]: 39900 ng·h/mL
- AUC(0-inf) [18]: 129 µg·h/mL
- clearance [19]: 16.9 mL/min/kg
- clearance [20]: 15.1 mL/min/kg
- clearance [21]: 15.2 mL/min/kg
- clearance [22]: 4.44 mL/min/kg
- clearance [23]: 4.19 mL/min/kg
- clearance [24]: 3.26 mL/min/kg
- Vd [25]: 0.199 L/kg
- Vd [26]: 0.218 L/kg
- Vd [27]: 0.22 L/kg
- Vd [28]: 0.269 L/kg
- Vd [29]: 0.259 L/kg
- Vd [30]: 0.228 L/kg
- half-life [31]: 79.2 min
- clearance [32]: 1.76 mL/min/kg
- half-life [33]: 83.4 min
- half-life [34]: 86.4 min
- clearance [35]: 1.62 mL/min/kg
- clearance [36]: 1.73 mL/min/kg
- AUC(0-inf) [37]: 48600 ng·h/mL
- AUC(0-inf) [38]: 104 µg·h/mL
- AUC(0-inf) [39]: 244 µg·h/mL
- fraction unbound at 20 ug/ml [40]: 0.844
- fraction unbound at 100 ug/ml [41]: 0.849
- Vd [42]: 0.176 L/kg
- Vd [43]: 0.184 L/kg
- Vd [44]: 0.172 L/kg
